Experimental data taken from ChEMBL document CHEMBL4261491, “Synthesis and synergistic antifungal effects of monoketone derivatives of curcumin against fluconazole-resistant Candida spp” (Medchemcomm, 2017).
Converted amounts (≈) assume the structure as drawn.

Assays:
Candida albicans [1] = experiment: Antifungal activity against fluconazole-resistant Candida albicans clinical isolate 103 by broth microdilution method; assay type: functional
Outline: (§1)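 Broth microdilution per CLSI/NCCLS M27-A2 against FLC-resistant clinical isolates. MIC80 read for each compound alone and with fluconazole at 8.0 μg ml–1. C. albicans ATCC 90028 served as quality control. Curcumin was the positive control.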

Candida albicans [2] = experiment: Antifungal activity against fluconazole-resistant Candida albicans clinical isolate 103 in presence of 8 ug/ml fluconazole by broth microdilution method; assay type: functional; conditions: for MIC80: Candida albicans, isolate 103; outline: as §1
Pichia kudriavzevii [3] = experiment: Antifungal activity against fluconazole-resistant Candida krusei clinical isolate 2159 in presence of 8 ug/ml fluconazole by broth microdilution method; assay type: functional; conditions: for MIC80: Pichia kudriavzevii, isolate 2159; outline: as §1
Candida tropicalis [4] = experiment: Antifungal activity against fluconazole-resistant Candida tropicalis clinical isolate 087 by broth microdilution method; assay type: functional; outline: as §1
Candida tropicalis [5] = experiment: Antifungal activity against fluconazole-resistant Candida tropicalis clinical isolate 087 in presence of 8 ug/ml fluconazole by broth microdilution method; assay type: functional; conditions: for MIC80: Candida tropicalis, isolate 087; outline: as §1
Pichia kudriavzevii [6] = experiment: Antifungal activity against fluconazole-resistant Candida krusei clinical isolate 2159 by broth microdilution method; assay type: functional; outline: as §1
[7] = Cytotoxicity against HUVEC assessed as cell viability at 32 ug/ml after 24 hrs by MTT assay relative to control; assay type: cell-based; conditions: human, HUVEC cells; read-out: Activity
Outline: (§2)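 HUVECs grown in DMEM with 10% FCS and 100 μg ml–1 streptomycin, 5% CO2, 37 °C. Cells exposed to compounds at 16 and 32 μg ml–1 for 24 h, then incubated with MTT solution (5 mg ml–1) for 3 h. Optical density read at 570 nm. Viability expressed as percentage relative to drug-free control.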

[8] = Cytotoxicity against HUVEC assessed as cell viability at 16 ug/ml after 24 hrs by MTT assay relative to control; assay type: cell-based; conditions: human, HUVEC cells; read-out: Activity; outline: as §2

In the case of O=C(/C=C/c1ccc(Br)cc1)/C=C/c1ccc(Br)cc1, the MIC80 (Candida albicans [1]) is reported as > 64 µg/mL, the “fractional inhibitory concentration index (FICI)” value (Candida albicans [2]) is reported as >1.06 and the MIC80 (Candida albicans [2]) is reported as > 64 µg/mL. For the same compound, the “fractional inhibitory concentration index (FICI)” value (Pichia kudriavzevii [3]) was >1.06, the MIC80 (Pichia kudriavzevii [3]) was > 64 µg/mL and the MIC80 (Candida tropicalis [4]) was > 64 µg/mL. The “fractional inhibitory concentration index (FICI)” value (Candida tropicalis [5]) was 0.563, the MIC80 (Candida tropicalis [5]) was 32 µg/mL and the MIC80 (Pichia kudriavzevii [6]) was > 64 µg/mL.
For O=C(/C=C/c1ccc(F)cc1)/C=C/c1ccc(F)cc1, the MIC80 (Candida albicans [1]) was > 64 µg/mL, the “fractional inhibitory concentration index (FICI)” value (Candida albicans [2]) was >1.06 and the MIC80 (Candida albicans [2]) was > 64 µg/mL. The viability at 24 h, 32 ug/ml [7] was 43%, the viability at 24 h, 16 ug/ml [8] was 64% and the “fractional inhibitory concentration index (FICI)” value (Pichia kudriavzevii [3]) was >1.06. The MIC80 (Pichia kudriavzevii [3]) was > 64 µg/mL, the MIC80 (Candida tropicalis [4]) was > 64 µg/mL and the “fractional inhibitory concentration index (FICI)” value (Candida tropicalis [5]) was 0.188. For the same compound, the MIC80 (Candida tropicalis [5]) was 8 µg/mL and the MIC80 (Pichia kudriavzevii [6]) was > 64 µg/mL.
With COc1ccc(/C=C2\CC/C(=C\c3ccc(OC)cc3)C2=O)cc1 the MIC80 (Candida albicans [1]) was > 64 µg/mL, the “fractional inhibitory concentration index (FICI)” value (Candida albicans [2]) was >1.06 and the MIC80 (Candida albicans [2]) was > 64 µg/mL. For the same compound, the “fractional inhibitory concentration index (FICI)” value (Pichia kudriavzevii [3]) was >1.06, the MIC80 (Pichia kudriavzevii [3]) was > 64 µg/mL and the MIC80 (Candida tropicalis [4]) was > 64 µg/mL. For the same compound, the “fractional inhibitory concentration index (FICI)” value (Candida tropicalis [5]) was 1.06, the MIC80 (Candida tropicalis [5]) was 64 µg/mL and the MIC80 (Pichia kudriavzevii [6]) was > 64 µg/mL.
In the case of O=C(/C=C(O)/C=C/c1ccc(O)c(O)c1)/C=C/c1ccc(O)c(O)c1, the MIC80 (Candida albicans [1]) is reported as 64 µg/mL (≈ 188 µM), the “fractional inhibitory concentration index (FICI)” value (Candida albicans [2]) is reported as 0.125 and the MIC80 (Candida albicans [2]) is reported as 4 µg/mL. For the same compound, the “fractional inhibitory concentration index (FICI)” value (Pichia kudriavzevii [3]) was 0.563, the MIC80 (Pichia kudriavzevii [3]) was 2 µg/mL and the MIC80 (Candida tropicalis [4]) was 64 µg/mL (≈ 188 µM). For the same compound, the “fractional inhibitory concentration index (FICI)” value (Candida tropicalis [5]) was 0.125, the MIC80 (Candida tropicalis [5]) was 4 µg/mL and the MIC80 (Pichia kudriavzevii [6]) was 4 µg/mL (≈ 11.8 µM).
With COc1ccc(/C=C2\CC/C(=C\c3ccc(OC)c(OC)c3)C2=O)cc1OC the MIC80 (Candida albicans [1]) was > 64 µg/mL, the “fractional inhibitory concentration index (FICI)” value (Candida albicans [2]) was >1.06 and the MIC80 (Candida albicans [2]) was > 64 µg/mL. The “fractional inhibitory concentration index (FICI)” value (Pichia kudriavzevii [3]) was >1.06, the MIC80 (Pichia kudriavzevii [3]) was > 64 µg/mL and the MIC80 (Candida tropicalis [4]) was > 64 µg/mL. For the same compound, the “fractional inhibitory concentration index (FICI)” value (Candida tropicalis [5]) was 0.313, the MIC80 (Candida tropicalis [5]) was 16 µg/mL and the MIC80 (Pichia kudriavzevii [6]) was > 64 µg/mL.
In the case of O=C(/C=C/c1cccs1)/C=C/c1cccs1, the MIC80 (Candida albicans [1]) is reported as > 64 µg/mL, the “fractional inhibitory concentration index (FICI)” value (Candida albicans [2]) is reported as 0.188 and the MIC80 (Candida albicans [2]) is reported as 8 µg/mL. For the same compound, the viability at 24 h, 32 ug/ml [7] was 49%, the viability at 24 h, 16 ug/ml [8] was 84% and the “fractional inhibitory concentration index (FICI)” value (Pichia kudriavzevii [3]) was >1.06. For the same compound, the MIC80 (Pichia kudriavzevii [3]) was > 64 µg/mL, the MIC80 (Candida tropicalis [4]) was > 64 µg/mL and the “fractional inhibitory concentration index (FICI)” value (Candida tropicalis [5]) was >1.06. The MIC80 (Candida tropicalis [5]) was > 64 µg/mL and the MIC80 (Pichia kudriavzevii [6]) was > 64 µg/mL.
With O=C(/C=C/c1ccc(O)cc1)/C=C/c1ccc(O)cc1 the MIC80 (Candida albicans [1]) was > 64 µg/mL, the “fractional inhibitory concentration index (FICI)” value (Candida albicans [2]) was >1.06 and the MIC80 (Candida albicans [2]) was > 64 µg/mL. The viability at 24 h, 32 ug/ml [7] was 75%, the viability at 24 h, 16 ug/ml [8] was 87% and the “fractional inhibitory concentration index (FICI)” value (Pichia kudriavzevii [3]) was >1.06. For the same compound, the MIC80 (Pichia kudriavzevii [3]) was > 64 µg/mL, the MIC80 (Candida tropicalis [4]) was > 64 µg/mL and the “fractional inhibitory concentration index (FICI)” value (Candida tropicalis [5]) was 0.188. For the same compound, the MIC80 (Candida tropicalis [5]) was 8 µg/mL and the MIC80 (Pichia kudriavzevii [6]) was > 64 µg/mL.
For O=C(/C=C/c1ccc(Cl)cc1)/C=C/c1ccc(Cl)cc1, the MIC80 (Candida albicans [1]) was > 64 µg/mL, the “fractional inhibitory concentration index (FICI)” value (Candida albicans [2]) was >1.06 and the MIC80 (Candida albicans [2]) was > 64 µg/mL. The “fractional inhibitory concentration index (FICI)” value (Pichia kudriavzevii [3]) was >1.06, the MIC80 (Pichia kudriavzevii [3]) was > 64 µg/mL and the MIC80 (Candida tropicalis [4]) was > 64 µg/mL. For the same compound, the “fractional inhibitory concentration index (FICI)” value (Candida tropicalis [5]) was 0.313, the MIC80 (Candida tropicalis [5]) was 16 µg/mL and the MIC80 (Pichia kudriavzevii [6]) was > 64 µg/mL.
For O=C1/C(=C/c2ccc(CO)o2)CC/C1=C\c1ccc(CO)o1, the MIC80 (Candida albicans [1]) was > 64 µg/mL, the “fractional inhibitory concentration index (FICI)” value (Candida albicans [2]) was >1.06 and the MIC80 (Candida albicans [2]) was > 64 µg/mL. For the same compound, the viability at 24 h, 32 ug/ml [7] was 57%, the viability at 24 h, 16 ug/ml [8] was 68% and the “fractional inhibitory concentration index (FICI)” value (Pichia kudriavzevii [3]) was >1.06. For the same compound, the MIC80 (Pichia kudriavzevii [3]) was > 64 µg/mL, the MIC80 (Candida tropicalis [4]) was > 64 µg/mL and the “fractional inhibitory concentration index (FICI)” value (Candida tropicalis [5]) was 0.125. For the same compound, the MIC80 (Candida tropicalis [5]) was 4 µg/mL and the MIC80 (Pichia kudriavzevii [6]) was > 64 µg/mL.
With COc1ccc(/C=C/C(=O)/C=C/c2ccc(OC)c(O)c2)cc1O the MIC80 (Candida albicans [1]) was > 64 µg/mL, the “fractional inhibitory concentration index (FICI)” value (Candida albicans [2]) was 0.563 and the MIC80 (Candida albicans [2]) was 32 µg/mL. For the same compound, the “fractional inhibitory concentration index (FICI)” value (Pichia kudriavzevii [3]) was >1.06, the MIC80 (Pichia kudriavzevii [3]) was > 64 µg/mL and the MIC80 (Candida tropicalis [4]) was > 64 µg/mL. The “fractional inhibitory concentration index (FICI)” value (Candida tropicalis [5]) was 0.188, the MIC80 (Candida tropicalis [5]) was 8 µg/mL and the MIC80 (Pichia kudriavzevii [6]) was > 64 µg/mL.
For COc1ccc(/C=C/C(=O)/C=C/c2ccc(OC)c(OC)c2)cc1OC, the MIC80 (Candida albicans [1]) was > 64 µg/mL, the “fractional inhibitory concentration index (FICI)” value (Candida albicans [2]) was >1.06 and the MIC80 (Candida albicans [2]) was > 64 µg/mL. The viability at 24 h, 32 ug/ml [7] was 55%, the viability at 24 h, 16 ug/ml [8] was 67% and the “fractional inhibitory concentration index (FICI)” value (Pichia kudriavzevii [3]) was >1.06. The MIC80 (Pichia kudriavzevii [3]) was > 64 µg/mL, the MIC80 (Candida tropicalis [4]) was > 64 µg/mL and the “fractional inhibitory concentration index (FICI)” value (Candida tropicalis [5]) was 0.125. For the same compound, the MIC80 (Candida tropicalis [5]) was 4 µg/mL and the MIC80 (Pichia kudriavzevii [6]) was > 64 µg/mL.
With O=C1/C(=C/c2ccc3c(c2)OCO3)CC/C1=C\c1ccc2c(c1)OCO2 the MIC80 (Candida albicans [1]) was > 64 µg/mL, the “fractional inhibitory concentration index (FICI)” value (Candida albicans [2]) was >1.06 and the MIC80 (Candida albicans [2]) was > 64 µg/mL. The “fractional inhibitory concentration index (FICI)” value (Pichia kudriavzevii [3]) was >1.06, the MIC80 (Pichia kudriavzevii [3]) was > 64 µg/mL and the MIC80 (Candida tropicalis [4]) was > 64 µg/mL. For the same compound, the “fractional inhibitory concentration index (FICI)” value (Candida tropicalis [5]) was 1.06, the MIC80 (Candida tropicalis [5]) was 64 µg/mL and the MIC80 (Pichia kudriavzevii [6]) was > 64 µg/mL.
